Experimental findings from ChEMBL document CHEMBL4431364, “Discovery and synthetic optimization of a novel scaffold for hydrophobic tunnel-targeted autotaxin inhibition” (Bioorg Med Chem, 2016) are described below.

The target in assay [1] is T1, Autotaxin (Homo sapiens, UniProt Q13822). Put plainly: Inhibition of C-terminal FLAG tagged human recombinant ATX expressed in insect sf9 cells using FS-3 as substrate measured every 2 mins for 60 mins by FRET assay. In short, it runs like this:
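Dose response over 0.03 to 30 μM compound, 10 nM human FLAG-fusion ATX, 1 μM FS-3 in pH 8.0 Tris/BSA assay buffer. Fluorescence at 485/520 nm every 2 min for 60 min at 37 °C, normalized to no-ATX and no-compound controls. IC50 by non-linear regression. Triplicate.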

Assay [2] concerns the target T1, Autotaxin. The assay is described as follows: Inhibition of C-terminal FLAG tagged human recombinant ATX expressed in insect sf9 cells at 10 uM using FS-3 as substrate measured every 2 mins for 60 mins by FRET assay. Put shortly:
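10 μM compound with 10 nM human FLAG-fusion ATX in pH 8.0 Tris buffer (30 μM BSA, 1 mM CaCl2, 1 mM MgCl2, 5 mM KCl, 140 mM NaCl) and 1 μM FS-3. Fluorescence at ex 485/em 520 nm read every 2 min for 60 min at 37 °C. Normalized to no-ATX (0%) and ATX without compound (100%). Triplicate.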

Assay [3] concerns the target T1, Autotaxin. Put plainly: Inhibition of C-terminal FLAG tagged human recombinant ATX expressed in insect sf9 cells at 10 uM using pNP-TMP as substrate measured every 2 mins for 60 mins by absorbance.
The target in assay [4] is T1, Autotaxin. The assay is described as follows: Inhibition of C-terminal FLAG tagged human recombinant ATX expressed in insect sf9 cells using pNP-TMP as substrate measured every 2 mins for 60 mins by absorbance. Put shortly: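 Dose response 0.03 to 30 μM compound against 10 nM human FLAG-fusion ATX with 1 mM pNP-TMP in pH 8.0 Tris/BSA buffer. A405 every 2 min for 60 min at 37 °C, normalized to no-enzyme and uninhibited controls. IC50 by non-linear regression. Triplicate.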

The target in assay [5] is Lysophosphatidic acid receptor 4 (Homo sapiens) (UniProt Q99677). Put plainly: Agonist activity at LPA receptor 4 (unknown origin) assessed as calcium mobilization after 30 mins by fluorescence analysis. In kind it is functional. (In general: Calcium flux is commonly read through the fluorescence of an indicator in the cells.)
Assay [6] addresses T2, Glycerophosphocholine cholinephosphodiesterase ENPP6 (Homo sapiens) (UniProt Q6UWR7).
T2 sequence (whole entry): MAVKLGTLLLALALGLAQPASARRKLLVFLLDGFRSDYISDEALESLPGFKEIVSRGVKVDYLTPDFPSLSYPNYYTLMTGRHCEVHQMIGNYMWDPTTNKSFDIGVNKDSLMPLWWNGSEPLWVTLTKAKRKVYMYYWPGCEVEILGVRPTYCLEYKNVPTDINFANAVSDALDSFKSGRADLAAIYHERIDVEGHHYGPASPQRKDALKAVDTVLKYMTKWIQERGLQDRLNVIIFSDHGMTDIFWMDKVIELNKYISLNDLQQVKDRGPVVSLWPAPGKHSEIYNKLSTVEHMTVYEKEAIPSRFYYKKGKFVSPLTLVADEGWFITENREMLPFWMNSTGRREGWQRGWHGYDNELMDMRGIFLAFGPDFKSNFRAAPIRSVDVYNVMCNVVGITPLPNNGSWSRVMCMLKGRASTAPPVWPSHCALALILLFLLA
The assay is described as follows: Inhibition of C-terminal FLAG tagged human recombinant NPP6 expressed in insect sf9 cells assessed as remaining enzyme activity response at 10 uM using pNPPC as substrate measured every 2 mins for 1 hr by […]. Put shortly:
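Final 10 nM human FLAG-fusion NPP6, 10 μM compound, 10 μM pNPPC in 500 mM NaCl, 100 mM Tris-HCl, 0.05% Triton X-100, pH 9. A405 at 37 °C every 2 min for 1 h. Background absorbance subtracted. Mean percent response relative to enzyme-only control (no-enzyme = 0%). Triplicate.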

Assay [7] concerns the target T3, Ectonucleotide pyrophosphatase/phosphodiesterase family member 7 (Homo sapiens) (UniProt Q6UWV6).
T3 sequence (whole entry): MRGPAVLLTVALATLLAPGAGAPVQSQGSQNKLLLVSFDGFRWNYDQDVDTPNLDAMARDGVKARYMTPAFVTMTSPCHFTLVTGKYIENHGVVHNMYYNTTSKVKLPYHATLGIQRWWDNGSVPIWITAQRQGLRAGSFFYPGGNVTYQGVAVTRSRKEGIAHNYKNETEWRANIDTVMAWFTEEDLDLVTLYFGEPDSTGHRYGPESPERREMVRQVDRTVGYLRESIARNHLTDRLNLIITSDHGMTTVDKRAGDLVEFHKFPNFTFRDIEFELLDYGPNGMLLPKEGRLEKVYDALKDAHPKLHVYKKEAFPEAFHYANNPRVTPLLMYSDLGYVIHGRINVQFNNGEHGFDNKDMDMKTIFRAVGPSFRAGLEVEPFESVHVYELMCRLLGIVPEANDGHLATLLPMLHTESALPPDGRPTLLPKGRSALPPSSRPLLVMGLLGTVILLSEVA
Put plainly: Inhibition of C-terminal FLAG tagged human recombinant NPP7 expressed in insect sf9 cells assessed as remaining enzyme activity response at 10 uM using pNPPC as substrate measured every 2 mins for 1 hr by […]. Put shortly: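 Human FLAG-fusion NPP7 (10 nM final) with 10 μM compound and 10 μM pNPPC in 50 mM Tris-HCl, 150 mM NaCl, 10 mM taurocholate, pH 8. Absorbance at 405 nm, 37 °C, every 2 min for an hour. Background subtracted. Mean percent of enzyme-only response (no-enzyme = 0%). Triplicate.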

Assay [8] concerns the target Lysophosphatidic acid receptor 1 (Homo sapiens) (UniProt Q92633). The assay is described as follows: Agonist activity at LPA receptor 1 (unknown origin) assessed as calcium mobilization after 30 mins by fluorescence analysis. In kind it is functional.
For assay [9], the target named is Lysophosphatidic acid receptor 2 (Mus musculus) (UniProt Q9JL06). The assay is described as follows: Agonist activity at LPA receptor 2 in double knockout MEF assessed as calcium mobilization after 30 mins by fluorescence analysis. In kind it is functional, cell-based.
The target in assay [10] is T4, Lysophosphatidic acid receptor 3 (Homo sapiens) (UniProt Q9UBY5).
T4 sequence (whole entry): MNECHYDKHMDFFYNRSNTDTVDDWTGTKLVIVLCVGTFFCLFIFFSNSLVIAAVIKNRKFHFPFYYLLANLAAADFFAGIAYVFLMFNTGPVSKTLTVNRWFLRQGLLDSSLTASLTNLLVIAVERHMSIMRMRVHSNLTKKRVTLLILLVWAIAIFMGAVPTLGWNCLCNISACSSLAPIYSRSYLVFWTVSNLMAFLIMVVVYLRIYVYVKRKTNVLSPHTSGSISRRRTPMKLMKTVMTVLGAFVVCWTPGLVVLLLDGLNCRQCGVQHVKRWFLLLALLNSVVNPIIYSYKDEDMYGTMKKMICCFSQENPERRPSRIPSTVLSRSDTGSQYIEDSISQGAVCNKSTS
The assay is described as follows: Agonist activity at LPA receptor 3 (unknown origin) assessed as calcium mobilization after 30 mins by fluorescence analysis. In kind it is functional.

Assay [11] deals with Lysophosphatidic acid receptor 5 (Homo sapiens) (UniProt Q9H1C0). Put plainly: Agonist activity at LPA receptor 5 (unknown origin) assessed as calcium mobilization after 30 mins by fluorescence analysis. In kind it is functional.
Assay [12] addresses Lysophosphatidic acid receptor 1 (Homo sapiens) (UniProt Q92633). Put plainly: Antagonist activity at LPA receptor 1 (unknown origin) assessed as inhibition of LPA induced calcium mobilization at 0.01 to 10 uM after 30 mins by fluorescence analysis. In kind it is functional.
Assay [13] has as its target Lysophosphatidic acid receptor 2 (Mus musculus) (UniProt Q9JL06). Put plainly: Antagonist activity at LPA receptor 2 in double knockout MEF assessed as inhibition of LPA induced calcium mobilization at 0.01 to 10 uM after 30 mins by fluorescence analysis. In kind it is functional, cell-based.
For assay [14], the target named is T4, Lysophosphatidic acid receptor 3 (Homo sapiens). Put plainly: Antagonist activity at LPA receptor 3 (unknown origin) assessed as inhibition of LPA induced calcium mobilization at 0.01 to 10 uM after 30 mins by fluorescence analysis. In kind it is functional.
In assay [15] the target is Lysophosphatidic acid receptor 4 (Homo sapiens) (UniProt Q99677). Put plainly: Antagonist activity at LPA receptor 4 (unknown origin) assessed as inhibition of LPA induced calcium mobilization at 0.01 to 10 uM after 30 mins by fluorescence analysis. In kind it is functional.
In assay [16] the target is Lysophosphatidic acid receptor 5 (Homo sapiens) (UniProt Q9H1C0). The assay is described as follows: Antagonist activity at LPA receptor 5 (unknown origin) assessed as inhibition of LPA induced calcium mobilization at 0.01 to 10 uM after 30 mins by fluorescence analysis. In kind it is functional.
Assay [17] deals with Lysophosphatidic acid receptor 2 (Mus musculus) (UniProt Q9JL06). The assay is described as follows: Potentiation of LPA induced activity at LPA receptor 2 in double knockout MEF assessed as calcium mobilization at 0.01 to 10 uM after 30 mins in presence of BSA by Fura-2AM based fluorescence analysis. In kind it is functional, cell-based.
Assay [18] concerns the target T1, Autotaxin. The assay is described as follows: Potency index, ratio of IC50 for GRI392104 to IC50 for test compound for inhibition of C-terminal FLAG tagged human recombinant ATX expressed in insect sf9 cells using FS-3 as substrate measured every 2 mins for 60 mins by FRET assay.

Activity calls are given as the source filed them. No cut-off for these calls is given here.

Lysophosphatidic acid receptor 2 (Mus musculus), sequence (Q9JL06 whole entry): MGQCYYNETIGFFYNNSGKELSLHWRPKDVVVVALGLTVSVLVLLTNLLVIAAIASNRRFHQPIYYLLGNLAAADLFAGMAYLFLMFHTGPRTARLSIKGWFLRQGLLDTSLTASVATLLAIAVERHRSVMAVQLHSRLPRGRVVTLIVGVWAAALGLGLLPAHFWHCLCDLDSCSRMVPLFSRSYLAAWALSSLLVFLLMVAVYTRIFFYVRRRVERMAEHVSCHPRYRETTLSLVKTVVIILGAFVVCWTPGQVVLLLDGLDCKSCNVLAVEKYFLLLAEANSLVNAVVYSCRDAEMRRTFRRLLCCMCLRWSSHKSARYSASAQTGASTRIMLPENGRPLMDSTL
Lysophosphatidic acid receptor 1 (Homo sapiens), sequence (Q92633 whole entry): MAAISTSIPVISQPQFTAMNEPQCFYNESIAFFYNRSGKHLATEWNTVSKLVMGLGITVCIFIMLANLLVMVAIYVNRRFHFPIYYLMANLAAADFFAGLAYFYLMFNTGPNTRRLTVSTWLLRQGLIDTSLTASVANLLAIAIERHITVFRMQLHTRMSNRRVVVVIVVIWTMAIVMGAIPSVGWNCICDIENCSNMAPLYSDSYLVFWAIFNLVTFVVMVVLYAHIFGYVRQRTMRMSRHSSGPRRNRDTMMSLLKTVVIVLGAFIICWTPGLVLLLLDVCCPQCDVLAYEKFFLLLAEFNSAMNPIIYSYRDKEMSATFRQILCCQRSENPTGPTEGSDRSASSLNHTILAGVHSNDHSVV
Lysophosphatidic acid receptor 4 (Homo sapiens), sequence (Q99677 whole entry): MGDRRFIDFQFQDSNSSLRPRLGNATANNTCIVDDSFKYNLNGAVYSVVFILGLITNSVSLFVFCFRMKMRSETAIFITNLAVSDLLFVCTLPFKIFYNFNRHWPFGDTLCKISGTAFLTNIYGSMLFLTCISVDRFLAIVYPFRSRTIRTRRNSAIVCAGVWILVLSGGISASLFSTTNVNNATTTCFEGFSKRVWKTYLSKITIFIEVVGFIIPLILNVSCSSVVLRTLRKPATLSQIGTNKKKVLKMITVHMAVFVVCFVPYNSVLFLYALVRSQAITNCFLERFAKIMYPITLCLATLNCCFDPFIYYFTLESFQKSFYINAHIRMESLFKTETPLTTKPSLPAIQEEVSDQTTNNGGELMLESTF
Lysophosphatidic acid receptor 5 (Homo sapiens), sequence (Q9H1C0 whole entry): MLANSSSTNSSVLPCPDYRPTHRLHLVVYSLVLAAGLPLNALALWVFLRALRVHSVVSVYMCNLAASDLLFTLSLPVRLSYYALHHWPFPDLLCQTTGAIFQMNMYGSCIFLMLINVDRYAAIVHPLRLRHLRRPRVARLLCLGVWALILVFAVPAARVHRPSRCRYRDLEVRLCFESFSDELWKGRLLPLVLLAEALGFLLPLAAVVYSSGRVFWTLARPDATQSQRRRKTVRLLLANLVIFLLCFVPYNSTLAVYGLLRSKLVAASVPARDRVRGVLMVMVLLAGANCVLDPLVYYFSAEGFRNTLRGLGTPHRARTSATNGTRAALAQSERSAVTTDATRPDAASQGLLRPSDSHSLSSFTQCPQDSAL

The IC50 is the concentration that gives 50% inhibition. The term inhibition denotes the share of the control response that was lost under treatment. As for `O=C(COc1cc(Cl)cc(Cl)c1)N1CCN(c2cccc([N+](=O)[O-])c2)CC1`, the IC50 in assay [1] turned out to be 670 nM; in assay [4], 8.9 µM. The inhibition turned out to be 84.3% in assay [2] and 52.1% in assay [3]. Besides, the outcome in assay [5], in assay [8], in assay [9], in assay [10] and in assay [11] was inactive. Besides, the Activity in [6] came out at 89.8%; in assay [7], 102%. In addition, the inhibition result in assay [12], in [13], in assay [14], in assay [15] and in assay [16] was “inactive” in each case. Further, the outcome in assay [17] was Active. Besides, the Ratio IC50 in assay [18] stood at 6.
